From ChEMBL document CHEMBL3259729, “Optimizing the Physicochemical Properties of Raf/MEK Inhibitors by Nitrogen Scanning” (ACS Med Chem Lett, 2014)
≈ marks a conversion by molar mass, not a printed value.

Tests used:
[1] = AUC in BALB-nu/nu mouse at 100 mg/kg, po measured after 24 hrs by LC-MS/MS analysis; assay type: ADME, organism-based; design: time < 24 hr, dose 100 mg/kg, route oral; conditions: plasma
Outline: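 Mice dosed orally at 100 mg/kg as a solution in 5% DMSO, 5% Cremophor EL, 15% PEG400, 15% 2-hydroxypropyl-β-cyclodextrin and 60% water.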

[2] = biological target: Dual specificity mitogen-activated protein kinase kinase 1 (Homo sapiens, UniProt Q02750, S218E/S222E); assay: Inhibition of constitutively active MEK1 S218E,S222E mutant (unknown origin) assessed as MAP kinase 2/Erk2-mediated FAM-Erktide phosphorylation using MAP kinase 2/Erk2 as substrate preincubated for 30 mins by IMAP fluorescence polarization assay
HT-29 = assay: Inhibition of human HT-29 cell growth; assay type: functional, cell-based
[3] = Intrinsic clearance in human liver microsomes at 5 uM by LC/MS/MS analysis; assay type: ADME; conditions: read-out: CLH
[4] = Membrane permeability of the compound at pH 6.5 by PAMPA PSR4p assay; assay type: physicochemical; conditions: read-out: permeability
Cytochrome P450 2C9 [5] = biological target: T1, Cytochrome P450 2C9 (Homo sapiens, UniProt P11712); assay: Inhibition of CYP2C9 in human liver microsomes using diclofenac as substrate measured after 30 mins preincubation by LC-MS/MS analysis in absence of NADPH; assay type: ADME
Outline: (§1)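 The IC50 is determined after a 30 min preincubation without NADPH.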

Cytochrome P450 2C9 [6] = biological target: T1, Cytochrome P450 2C9; assay: Inhibition of CYP2C9 in human liver microsomes using diclofenac as substrate measured after 30 mins preincubation by LC-MS/MS analysis in presence of NADPH; assay type: ADME
Outline: (§2)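 The IC50 is determined after a 30 min preincubation with NADPH.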

Cytochrome P450 3A4 [7] = biological target: T2, Cytochrome P450 3A4 (Homo sapiens, UniProt P08684); assay: Inhibition of CYP3A4 in human liver microsomes using midazolam as substrate measured after 30 mins preincubation by LC-MS/MS analysis in absence of NADPH; assay type: ADME; outline: as §1
Cytochrome P450 3A4 [8] = biological target: T2, Cytochrome P450 3A4; assay: Inhibition of CYP3A4 in human liver microsomes using midazolam as substrate measured after 30 mins preincubation by LC-MS/MS analysis in presence of NADPH; assay type: ADME; outline: as §2
[9] = Bioavailability in BALB-nu/nu mouse at 2.5 mg/kg, iv and 5 mg/kg, po by LC-MS/MS analysis; assay type: ADME, organism-based; conditions: in vivo
[10] = Clearance in BALB-nu/nu mouse at 2.5 mg/kg, iv and 5 mg/kg, po by LC-MS/MS analysis; assay type: ADME, organism-based; conditions: in vivo
[11] = Bioavailability in Crlj:CD rat at 2.5 mg/kg, iv and 5 mg/kg, po by LC-MS/MS analysis; assay type: ADME, organism-based; conditions: in vivo
[12] = Clearance in Crlj:CD rat at 2.5 mg/kg, iv and 5 mg/kg, po by LC-MS/MS analysis; assay type: ADME, organism-based; conditions: in vivo
[13] = Bioavailability in cynomolgus monkey at 2.5 mg/kg, iv and 5 mg/kg, po by LC-MS/MS analysis; assay type: ADME, organism-based, Macaca fascicularis; conditions: in vivo
[14] = Clearance in cynomolgus monkey at 2.5 mg/kg, iv and 5 mg/kg, po by LC-MS/MS analysis; assay type: ADME, organism-based, Macaca fascicularis; conditions: in vivo
C32 [15] = assay: Antitumor activity against human C32 cells xenografted in po dosed BALB-nu/nu mouse assessed as tumor growth inhibition administered qd for 11 days; assay type: functional; conditions: for ED50: Mus musculus, C32, po, 264 h
Outline: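 C32 cells implanted subcutaneously in the right flank of BALB-nu/nu mice, with tumors established before treatment. Compound given orally once daily for 11 days (day 0 to day 10). Tumor size measured twice per week. Values are mean SD, n = 4.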

Mus musculus [16] = assay: Toxicity in po dosed BALB-nu/nu mouse xenografted with human C32 cells assessed as body weight administered qd for 11 days; assay type: organism-based; conditions: in vivo, 264 h
Mus musculus [17] = assay: Toxicity in po dosed BALB-nu/nu mouse xenografted with human C32 cells assessed as adverse clinical signs administered qd for 11 days; assay type: organism-based; conditions: in vivo, 264 h
[18] = Saturated solubility of the compound in fasted state simulated intestinal fluid after 24 hrs by shaking flask method; assay type: ADME; conditions: fasted state simulated intestinal fluid (FaSSIF)
Outline: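 Free crystalline form equilibrated for 24 h in FaSSIF, and the saturated concentration was reported.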

[19] = Dissociation constant, pKa of the compound at 10 mM by spectroscopic titration analysis; assay type: physicochemical
C32 [20] = assay: Growth inhibition of human C32 cells harboring B-Raf V600E mutant
HCT-116 = assay: Inhibition of human HCT116 cell growth after 96 hrs by counting kit-8 analysis; assay type: functional, cell-based; conditions: HCT-116, 96 h
[21] = biological target: RAF proto-oncogene serine/threonine-protein kinase (Homo sapiens, UniProt P04049); assay: Inhibition of truncated active C-Raf (unknown origin) assessed as MEK1 phosphorylation using inactive MEK1 K97R as substrate after 45 mins
[22] = Solubility of the compound in fasted state simulated intestinal fluid by LYSA method; assay type: ADME; conditions: fasted state simulated intestinal fluid (FaSSIF)
[23] = Supersaturated solubility of the compound in fasted state simulated intestinal fluid after 4 hrs by miniscale dissolution test; assay type: ADME; conditions: fasted state simulated intestinal fluid (FaSSIF)

Dual specificity mitogen-activated protein kinase kinase 1, sequence (Q02750 whole entry S218E/S222E): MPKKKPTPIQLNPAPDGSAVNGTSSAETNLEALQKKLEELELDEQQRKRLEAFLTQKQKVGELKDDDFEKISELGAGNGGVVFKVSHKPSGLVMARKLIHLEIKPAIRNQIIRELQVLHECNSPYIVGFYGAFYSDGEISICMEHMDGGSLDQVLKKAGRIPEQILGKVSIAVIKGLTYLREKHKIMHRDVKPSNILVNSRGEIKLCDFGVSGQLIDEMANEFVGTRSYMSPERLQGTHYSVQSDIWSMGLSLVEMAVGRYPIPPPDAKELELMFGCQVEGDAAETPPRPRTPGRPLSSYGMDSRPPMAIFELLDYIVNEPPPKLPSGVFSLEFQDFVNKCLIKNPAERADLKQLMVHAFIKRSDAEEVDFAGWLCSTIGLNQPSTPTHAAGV
T1 sequence (P11712 whole entry): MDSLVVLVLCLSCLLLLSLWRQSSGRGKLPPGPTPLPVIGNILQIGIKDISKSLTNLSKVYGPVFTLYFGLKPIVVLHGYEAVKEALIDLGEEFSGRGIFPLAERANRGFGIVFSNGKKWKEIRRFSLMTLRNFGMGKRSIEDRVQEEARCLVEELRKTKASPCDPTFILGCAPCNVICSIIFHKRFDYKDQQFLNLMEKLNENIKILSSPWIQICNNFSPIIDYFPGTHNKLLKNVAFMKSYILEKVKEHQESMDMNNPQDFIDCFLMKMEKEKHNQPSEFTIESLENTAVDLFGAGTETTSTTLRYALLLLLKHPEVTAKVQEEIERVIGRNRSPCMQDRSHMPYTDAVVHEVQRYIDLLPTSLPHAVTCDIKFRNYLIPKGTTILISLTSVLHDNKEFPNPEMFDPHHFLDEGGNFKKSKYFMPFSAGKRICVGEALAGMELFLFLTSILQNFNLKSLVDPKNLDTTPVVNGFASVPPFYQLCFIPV
RAF proto-oncogene serine/threonine-protein kinase, sequence (P04049 whole entry, the tested form may be a part): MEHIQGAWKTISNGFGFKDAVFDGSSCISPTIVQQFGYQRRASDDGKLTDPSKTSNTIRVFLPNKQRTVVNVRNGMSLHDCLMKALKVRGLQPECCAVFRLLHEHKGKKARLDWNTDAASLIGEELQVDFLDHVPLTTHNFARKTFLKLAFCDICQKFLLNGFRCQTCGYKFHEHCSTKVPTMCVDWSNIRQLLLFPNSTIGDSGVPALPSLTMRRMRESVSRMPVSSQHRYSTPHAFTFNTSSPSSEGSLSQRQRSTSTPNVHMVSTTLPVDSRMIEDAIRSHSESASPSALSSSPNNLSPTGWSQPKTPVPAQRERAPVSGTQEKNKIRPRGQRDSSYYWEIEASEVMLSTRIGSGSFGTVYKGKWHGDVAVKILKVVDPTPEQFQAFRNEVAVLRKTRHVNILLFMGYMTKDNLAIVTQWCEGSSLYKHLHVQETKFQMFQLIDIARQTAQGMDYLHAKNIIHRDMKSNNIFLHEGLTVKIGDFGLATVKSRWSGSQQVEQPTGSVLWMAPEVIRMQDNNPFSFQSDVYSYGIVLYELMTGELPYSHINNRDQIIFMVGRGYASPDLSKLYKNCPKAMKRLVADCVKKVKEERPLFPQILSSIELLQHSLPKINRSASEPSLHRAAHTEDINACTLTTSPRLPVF
T2 sequence (P08684 whole entry): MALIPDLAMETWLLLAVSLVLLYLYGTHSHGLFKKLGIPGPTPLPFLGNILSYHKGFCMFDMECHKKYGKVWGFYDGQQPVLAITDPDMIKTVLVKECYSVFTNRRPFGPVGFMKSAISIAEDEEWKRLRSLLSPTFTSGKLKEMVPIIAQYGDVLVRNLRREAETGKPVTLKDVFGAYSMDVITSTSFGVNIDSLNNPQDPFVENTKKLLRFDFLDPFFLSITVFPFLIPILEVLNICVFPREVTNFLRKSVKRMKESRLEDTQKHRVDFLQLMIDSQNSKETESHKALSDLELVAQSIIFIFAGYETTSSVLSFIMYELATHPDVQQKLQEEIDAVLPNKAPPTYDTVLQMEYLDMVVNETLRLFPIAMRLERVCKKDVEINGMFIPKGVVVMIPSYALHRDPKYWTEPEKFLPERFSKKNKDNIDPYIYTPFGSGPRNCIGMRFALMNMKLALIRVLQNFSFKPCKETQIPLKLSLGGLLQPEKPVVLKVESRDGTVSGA

SMILES	AUC at 24 h [1]	IC50 [2]	IC50 (HT-29)	microsomal CLint at 5 µM [3]	IC50 (HCT-116)	IC50 [21]	solubility [22]	other results
CNS(=O)(=O)[N-]c1cccc(Cc2c(C)c3ccc(OC(=O)N(C)C)cc3oc2=O)c1.[Na+]	78 µM·h	–	–	–	–	–	–	–
CNS(=O)(=O)Nc1cccc(Cc2c(C)c3cc(C)c(OC(=O)N(C)C)cc3oc2=O)c1	18 µM·h	29 nM	8 nM	17 µL/min/mg	–	–	–	Papp [4]: 4 ×10⁻⁶ cm/s
CNS(=O)(=O)Nc1cccc(Cc2c(C)c3ccc(OC(=O)N(C)C)cc3oc2=O)c1	–	110 nM	9 nM	20 µL/min/mg	–	–	–	IC50 (Cytochrome P450 2C9 [5]): 29000 nM; IC50 (Cytochrome P450 2C9 [6]): 96000 nM; IC50 (Cytochrome P450 3A4 [7]): 13000 nM; IC50 (Cytochrome P450 3A4 [8]): 5600 nM
CNS(=O)(=O)Nc1cccc(Cc2c(C)c3ccc(Oc4ncccn4)cc3oc2=O)c1F	425 µM·h	97 nM	–	6.7 µL/min/mg	–	–	–	IC50 (Cytochrome P450 2C9 [5]): 19000 nM; IC50 (Cytochrome P450 2C9 [6]): 19000 nM; IC50 (Cytochrome P450 3A4 [7]): 26000 nM; IC50 (Cytochrome P450 3A4 [8]): 11000 nM; bioavailability [9]: 75%; clearance [10]: 6.8 mL/min/kg; bioavailability [11]: 84%; clearance [12]: 6.6 mL/min/kg; bioavailability [13]: 59%; clearance [14]: 0.9 mL/min/kg; TGI (C32 [15]): 96%; ED50 (C32 [15]): 1.44 mg/kg; Activity (Mus musculus [16]): Non-toxic; Activity (Mus musculus [17]): Non-toxic; solubility thermodynamic at 24 h [18]: 5.5 µg/mL (≈ 11.7 µM); pKa at 10000 µM [19]: 8.86; IC50 (C32 [20]): 57 nM
CNS(=O)(=O)Nc1cccc(Cc2c(C)c3ccc(OC(=O)N(C)C)nc3oc2=O)c1	–	440 nM	600 nM	3 µL/min/mg	1100 nM	2500 nM	43 µg/mL (≈ 96.3 µM)	Papp [4]: 3 ×10⁻⁶ cm/s
CNS(=O)(=O)Nc1cccc(Cc2c(C)c3ccc(OC(=O)N(C)C)cc3oc2=O)n1	314 µM·h	110 nM	73 nM	7 µL/min/mg	270 nM	70 nM	320 µg/mL (≈ 717 µM)	Papp [4]: 6 ×10⁻⁶ cm/s
CNS(=O)(=O)Nc1cc(Cc2c(C)c3ccc(OC(=O)N(C)C)cc3oc2=O)ccn1	134 µM·h	99 nM	25 nM	6 µL/min/mg	32 nM	32 nM	55 µg/mL (≈ 123 µM)	Papp [4]: 7 ×10⁻⁶ cm/s; IC50 (Cytochrome P450 2C9 [5]): > 100000 nM; IC50 (Cytochrome P450 2C9 [6]): > 100000 nM; IC50 (Cytochrome P450 3A4 [7]): > 100000 nM; IC50 (Cytochrome P450 3A4 [8]): > 100000 nM
CNS(=O)(=O)Nc1cncc(Cc2c(C)c3ccc(OC(=O)N(C)C)cc3oc2=O)c1	–	> 50000 nM	> 10000 nM	–	> 10000 nM	> 50000 nM	240 µg/mL (≈ 538 µM)	–
CNS(=O)(=O)Nc1ccnc(Cc2c(C)c3cc(C)c(OC(=O)N(C)C)cc3oc2=O)c1	–	37000 nM	5700 nM	–	> 10000 nM	27000 nM	425 µg/mL (≈ 923 µM)	–
CNS(=O)(=O)Nc1nccc(Cc2c(C)c3ccc(Oc4ccccc4)cc3oc2=O)c1F	–	76 nM	–	–	110 nM	21 nM	–	–
CNS(=O)(=O)Nc1nccc(Cc2c(C)c3ccc(Oc4ccccn4)cc3oc2=O)c1F	–	190 nM	–	–	45 nM	81 nM	–	–
CNS(=O)(=O)Nc1nccc(Cc2c(C)c3ccc(Oc4cnccn4)cc3oc2=O)c1F	–	650 nM	–	–	900 nM	56 nM	–	–
CNS(=O)(=O)Nc1cccc(Nc2c(C)c3ccc(Oc4ncccn4)cc3oc2=O)c1	–	> 50000 nM	–	–	> 10000 nM	> 50000 nM	–	–
CNS(=O)(=O)[N-]c1cccc(Cc2c(C)c3ccc(Oc4ncccn4)cc3oc2=O)c1F.[K+]	–	–	–	–	–	–	–	solubility at 4 h [23]: 12 µg/mL
CNS(=O)(=O)[N-]c1nccc(Cc2c(C)c3ccc(Oc4ncccn4)cc3oc2=O)c1F.[K+] [AVUTOMETINIB POTASSIUM]	–	–	–	–	–	–	–	solubility at 4 h [23]: 57 µg/mL
CNS(=O)(=O)Nc1nccc(Cc2c(C)c3ccc(Oc4ncccn4)cc3oc2=O)c1F [AVUTOMETINIB]	2830 µM·h	–	–	0.5 µL/min/mg	40 nM	56 nM	159 µg/mL (≈ 337 µM)	IC50 (Cytochrome P450 2C9 [5]): 12000 nM; IC50 (Cytochrome P450 2C9 [6]): 60000 nM; IC50 (Cytochrome P450 3A4 [7]): > 100000 nM; IC50 (Cytochrome P450 3A4 [8]): > 100000 nM; bioavailability [9]: 93%; clearance [10]: 1.1 mL/min/kg; bioavailability [11]: 66%; clearance [12]: 0.7 mL/min/kg; bioavailability [13]: 82%; clearance [14]: 0.1 mL/min/kg; TGI (C32 [15]): 118%; ED50 (C32 [15]): 0.09 mg/kg; Activity (Mus musculus [16]): Non-toxic; Activity (Mus musculus [17]): Non-toxic; solubility thermodynamic at 24 h [18]: 2.7 µg/mL (≈ 5.73 µM); pKa at 10000 µM [19]: 7.02; IC50 (C32 [20]): 47 nM
